High-throughput results as filed in PubChem.
AI-2 QS modul = Vibrio harveyi AI-2 quorum sensing modulators, primary screen, JMH597 strain, luminescence/OD600 ratio; activity change, % at 7.5 µM; Vibrio harveyi JMH597 AI-2 luminescence/OD600 ratio, 9 h; stronger effect = lower value; strain lacks LuxN and CqsS sensors; 0 = neutral-control median; 300,000 compounds, 0.4% hits; in the data active = activity change below about -75%, passing the limit was not always enough; inconclusive = no clear call, values can overlap the other calls;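 also: luminescence divided by OD600 gain over 9 h not by final OD600 alone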
T cruzi repl = inhibitors of intracellular T. cruzi growth, primary screen, luminescence, NIH3T3 host cells | 300,000 compounds, 1.4% hits | inhibition, % (no concentration beside the values) | AID 1885, 2009 | T. cruzi beta-gal in NIH3T3, 90 h;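 active = mean inhibition across valid replicates above about 55%, limit read from the data; inconclusive = mean below that limit but half or more replicates reach it; inactive = mean below it, under half of replicates reach it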;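 also: signal also drops with host cell toxicity which is not excluded here; 0% = plate median of DMSO wells and 100% = zero luminescence signal; higher percent means less beta-gal luminescence so fewer parasites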
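Read-out: Parasite load inhibition, % | Test system: Mouse NIH/3T3 fibroblasts infected with β-gal-expressing T. cruzi Tulahuen C4 | Amount: 5,000 cells/well | Medium: DMEM, 2% fetal bovine serum | Signal: GalScreen β-gal luminescence, detergent lysis, 60 min | Timing: 3 h attach, ≥90 h co-culture | Also added: Tulahuen C4 trypomastigotes, 5000/well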
V-ATPase pH = regulators of yeast V-ATPase proton pumping, primary screen, pHLuorin cytosolic pH fluorescence. S. cerevisiae. response, % at 10 µM. 350,000 compounds, 0.37% hits; in the data active = response mostly above about 7.3%, no sharp cut-off; inactive = mostly below about 5.4%; also: actives read high
CendR NRP1 mod = modulators of CendR peptide binding to NRP-1, primary screen, biochemical, fluorescence polarization, uHTS. inhibition, % at 25 µM. AID 602438, 2012. FAM-RPARPAR peptide binding to NRP-1. 360,000 compounds, 0.85% hits. Neuropilin-1 (Homo sapiens), O14786;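 active = inhibition or corrected inhibition above about 18%, plus a signal ratio from 0.5 to 1.5, limit read from the data, passing the limit was not always enough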
Target sequence (O14786 whole entry, looked up): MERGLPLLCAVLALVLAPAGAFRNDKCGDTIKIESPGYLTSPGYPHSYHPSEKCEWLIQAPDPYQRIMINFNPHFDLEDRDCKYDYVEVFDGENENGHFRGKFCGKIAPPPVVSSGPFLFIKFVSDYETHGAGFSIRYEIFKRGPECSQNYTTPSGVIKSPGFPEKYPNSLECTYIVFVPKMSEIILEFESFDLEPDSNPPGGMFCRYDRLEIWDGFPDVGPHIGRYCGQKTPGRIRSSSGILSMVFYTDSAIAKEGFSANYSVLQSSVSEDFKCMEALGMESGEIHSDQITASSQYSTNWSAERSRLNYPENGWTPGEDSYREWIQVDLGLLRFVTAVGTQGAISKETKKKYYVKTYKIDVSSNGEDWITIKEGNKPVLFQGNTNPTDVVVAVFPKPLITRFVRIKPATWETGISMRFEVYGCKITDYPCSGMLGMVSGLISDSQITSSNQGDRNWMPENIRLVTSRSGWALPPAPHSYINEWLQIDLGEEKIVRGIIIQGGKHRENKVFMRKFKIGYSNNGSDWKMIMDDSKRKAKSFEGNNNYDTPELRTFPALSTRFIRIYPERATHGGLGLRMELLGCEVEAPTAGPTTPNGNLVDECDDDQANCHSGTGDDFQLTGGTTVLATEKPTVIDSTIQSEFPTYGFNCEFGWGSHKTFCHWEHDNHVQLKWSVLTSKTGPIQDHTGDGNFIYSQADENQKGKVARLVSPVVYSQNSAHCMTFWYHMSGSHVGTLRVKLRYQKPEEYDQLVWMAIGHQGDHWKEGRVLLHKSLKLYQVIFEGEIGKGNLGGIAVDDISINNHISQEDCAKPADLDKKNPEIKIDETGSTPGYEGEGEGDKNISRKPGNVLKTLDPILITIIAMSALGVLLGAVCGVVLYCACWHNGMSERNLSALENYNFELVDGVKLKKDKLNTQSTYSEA
HIF activator = HIF pathway transcriptional activators, primary screen, cell-based, U2OS HRE-luciferase, luminescence; activation, % at 7.5 µM (by protocol); U2OS HRE-luciferase reporter; normalized: DMSO 0%, desferrioxamine 100%; 300,000 compounds, 0.32% hits;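 active = mean activation of at least 10% of the iron chelator positive control signal, with at least half of replicates also reaching 10%; inconclusive = mean and replicate majority disagree about reaching 10%; inactive = mean and most replicates under 10%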
Yeast superoxide = reduction of superoxide in aged yeast, primary screen, HTS; 330,000 compounds, 0.18% hits; AID 2690, 2010; S. cerevisiae aged cells, superoxide DHE fluorescence; stronger effect = lower value; superoxide response (% of plate mean), % at 10 µM;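 active = superoxide response under a set limit, about three screen SD below normal, cut at about 65% in these data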;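 also: yeast aged for seven days with compound at 30 °C before DHE staining; 100% = average MFI of all compound-treated wells on the plate with controls excluded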
Starred values were filed as active, the others as inactive; ? = inconclusive; . = no result shown. Only some compounds are listed: those with a hit (about 3% of all), similar ones and a draw of the others.

SMILES | AI-2 QS modul | T cruzi repl | V-ATPase pH | CendR NRP1 mod | HIF activator | Yeast superoxide
Cc1ccc(N2C(=O)CS/C2=C(\C(Cl)=C(Cl)Cl)[N+](=O)[O-])cc1 | 19.5 | -12.9 | -3.0 | -22.4 | . | 115.5
Cc1cccc(N2CCN(C(=S)Nc3ccc4nc(N5CCN(C)CC5)cc(C)c4c3)CC2C)c1 (centres undefined) | 23.1 | 50.9 | -1.0 | 0.0 | -1.6 | 106.6
COc1ccc(N/C=C\C(=O)c2ccc3c(c2)OCO3)cc1 | 10.8 | 7.4 | 3.2 | -11.9 | 12.6* | 99.3
Fc1cccc(NC(=S)N2CCn3cccc3C2c2cccnc2)c1 (centres undefined) | -5.4 | 63.3* | -2.9 | 3.2 | 0.7 | 129.7
Cc1cccc(C)c1NC(=S)N/N=C/c1ccc(OCCC(C)C)cc1 | 40.1 | 62.6* | -1.1 | 0.6 | 0.4 | 100.5
CCCCCc1c(C)nc(Nc2ccccc2)[nH]c1=O | 23.9 | -2.6 | 2.7 | 38.1* | 0.2 | 99.8
COc1ccc(C(=O)Nc2n[nH]c(-c3ccncc3)n2)cc1 | 30.5 | -3.8 | 1.2 | 25.7* | -0.5 | 98.7
Cc1ccc(CCC(=O)Nc2ccc(Br)cc2)o1 | -88.0* | -12.4 | 2.9 | 3.0 | 1.8 | 99.9
COc1ccc(N(CC(=O)Nc2ccccc2C(=O)N2CCCC2)S(=O)(=O)c2ccccc2)cc1 | 16.5 | -16.3 | -3.6 | -5.4 | -0.1 | 84.7
COC(=O)C1=C(C)NC(=S)NC1c1ccc(OCC(=O)N2CCCCC2)c(OC)c1 (centres undefined) | 20.6 | -0.4 | 2.3 | -4.7 | -0.7 | 101.9
COc1ccc(S(=O)(=O)N2CCc3ccccc32)cc1C(=O)Nc1ccc(C(N)=O)cc1 | . | 11.3 | 9.3 | -19.5 | 0.3 | 106.9
Cc1ccccc1C1c2[nH]c3ccccc3c2C[C@H]2C(=O)N(C3CCN(Cc4ccccc4)CC3)CC(=O)N12 (some centres undefined) | 28.0 | 60.6* | 2.4 | -10.1 | 0.2 | 96.7
Cc1ccc(S(=O)(=O)NCC(=O)Nc2ccc(C(F)(F)F)cc2)cc1 | 17.9 | -17.7 | -3.5 | -1.4 | -0.6 | 111.2
O=[N+]([O-])c1cc(-c2csc(NCCc3nc4cc(Cl)c(Cl)cc4n3CCCO)n2)ccc1Cl | 18.7 | -7.2 | -0.3 | 31.2* | 0.0 | 116.6
Cc1oc2c(c1C(=O)O)C(=O)c1ccccc1C2=O | -82.6* | 3.2 | -0.8 | -12.0 | 0.8 | 126.7
O=C(CNS(=O)(=O)c1ccc(Br)s1)NCc1ccc(F)cc1 | -0.9 | -5.9 | -3.2 | 9.7 | -0.1 | 106.9
Cc1cccc(NC(=O)Nc2ccncc2)c1 | 5.4 | 65.3* | -0.6 | -7.5 | 0.4 | 105.1
COC(=O)C(C)Sc1nnc(SC(C)C(=O)OC)s1 (centres undefined) | 11.3 | -17.6 | -1.5 | 35.8* | -0.8 | 105.8
COc1cccc(NC(=O)c2cc([N+](=O)[O-])ccc2NC(=O)CNCC2CCCO2)c1 (centres undefined) | 18.8 | 0.5 | -2.1 | 3.7 | 0.0 | 64.5*
COc1ccc2sc(N(CCCN(C)C)C(=O)c3ccc(S(=O)(=O)N(C)Cc4ccccc4)cc3)nc2c1 | 32.1 | 55.2* | -4.8 | -3.2 | 0.0 | 96.9
Cn1nc([N+](=O)[O-])nc1Oc1ccccc1C(=O)N1CCOCC1 | 24.8 | 93.4* | 2.2 | 2.9 | 0.0 | 111.2
CC1CCN(C(=O)/C=C/c2ccc(C(C)(C)C)cc2)CC1 | -89.3* | 11.8 | 4.6 | 12.2 | 1.2 | 87.2
CCOC(=O)[C@]12CCCC=C1N(Cc1cccc3ccccc13)C(=O)[C@H](CC(=O)NCC1CCCCC1)C2 | . | . | . | 6.6 | . | .
CC1=NN(/C(=N\c2nnc(C)s2)Nc2ccc(C(C)(C)C)cc2)[C@H](c2ccc(C)cc2)S1 | 11.1 | 56.7* | 1.9 | 3.7 | 1.7 | 79.9
CCN(C[C@H]1N[C@@](CC)(C(=O)OC)[C@H]2C(=O)N(Cc3ccccc3)C(=O)[C@@H]12)S(=O)(=O)c1ccc(OC)cc1 | . | . | -1.2 | 2.9 | . | 97.0
SMILES | AI-2 QS modul | T cruzi repl | V-ATPase pH | CendR NRP1 mod | HIF activator | Yeast superoxide
CCCC(=O)NC(c1ccco1)c1cc([N+](=O)[O-])c2cccnc2c1O (centres undefined) | 48.1 | -12.9 | 0.6 | -9.1 | -0.1 | 103.0
CCOC(=O)C1=C(COC(=O)/C=C/c2ccc(C)o2)NC(=O)NC1C (centres undefined) | . | . | -2.2 | -25.0 | . | 97.9
O=c1oc2ccccc2c2c1C(c1ccc(Cl)cc1)Nc1ccc3ccccc3c1-2 (centres undefined) | 20.2 | 35.1 | -1.1 | -8.2 | -1.2 | 96.4
Cc1ccc(-n2nc3c(=O)n(CC(=O)NCc4ccccc4Cl)nc(C)c3c2C)cc1 | 5.7 | 5.9 | 4.7 | 2.2 | 0.5 | 110.0
CN(C)CCN(C(=O)c1ccc(S(=O)(=O)N2CCCC2)cc1)c1nc2ccc(Br)cc2s1 | 20.6 | 56.6* | 1.9 | 5.9 | 1.8 | 95.0
CC(=O)Nc1ccc(NC(=O)C(C)OC(=O)CCCN=C2NS(=O)(=O)c3ccccc32)cc1 (centres undefined) | -0.5 | -3.0 | -5.0 | -7.2 | -55.8 | 100.0
COc1ccc2[nH]c3c(c2c1)CCN1C(=O)N([C@@H](C)C(=O)NC2CCN(Cc4ccccc4)CC2)C(=O)[C@]31C | -1.8 | 64.0* | -4.1 | -27.4 | 0.2 | 93.0
COc1ccc(Cl)cc1NS(=O)(=O)c1cn(C)nc1C | -3.7 | 5.2 | 2.0 | 7.2 | -0.3 | 103.6
COc1ccc(-n2cnc3scc(-c4ccccc4)c3c2=O)cc1 | 1.2 | -11.7 | 2.5 | -3.7 | 0.3 | 93.3
Cn1c(SCC(=O)N2CCc3ccccc32)nnc1C1CC1 | 1.3 | -4.0 | 5.6 | 6.4 | 0.1 | 74.5
Cc1cccc2sc(NC(=O)C3CCN(S(=O)(=O)c4cc([N+](=O)[O-])ccc4Cl)CC3)nc12 | 37.3 | 67.6* | -1.2 | -5.1 | -0.4 | 99.2
COc1ccc(CCN=C(N)NS(=O)(=O)c2ccc(C)c(C)c2)cc1OC | 10.4 | -8.6 | -2.9 | 21.4 | -0.1 | 97.8
CC(NC(=O)/C(C#N)=C/c1ccc([N+](=O)[O-])o1)c1ccccc1 (centres undefined) | ? | 35.8 | 93.7* | -85.1 | -3.3 | 98.3
O=C(Nc1ccc(Cl)c(S(=O)(=O)N2CCOCC2)c1)c1n[nH]c(=O)c2ccccc12 | . | . | -3.6 | 4.3 | . | 86.5
O=C(Nc1ccccc1)c1ccc2c(c1)CCN2S(=O)(=O)c1ccccc1 | -22.7 | 15.8 | 0.6 | 2.8 | -0.5 | 98.0
COc1ccc(NC(=O)c2oc3ccccc3c2NC(=O)C2CC2)cc1 | 20.8 | 9.8 | 3.8 | -5.6 | -0.1 | 72.6
CCc1nnc(NC(=O)C(NC(=O)c2ccccc2Cl)C(C)C)s1 (centres undefined) | -7.8 | -2.0 | 1.2 | 2.4 | 0.0 | 90.7
COc1ccc(OC)c(C(C)NC(=O)C23CC4CC(CC(C4)C2)C3)c1 (centres undefined) | 2.3 | 13.4 | 2.9 | 7.9 | 0.0 | 101.2
O=C(OCc1cc(=O)oc2cc(O)ccc12)c1cc(S(=O)(=O)N2CCOCC2)ccc1F | 0.6 | -8.9 | 0.0 | -10.0 | 0.6 | 97.6
Cc1cccc(NC(=S)N(CCc2nc3cc(C)c(C)cc3[nH]2)Cc2cccnc2)c1 | -4.6 | 79.4* | 4.5 | -4.0 | -0.1 | 97.9
CCCCCCC1CC(C)(C(=O)CNc2nncs2)OC1=O (centres undefined) | -76.3* | 61.9* | 1.4 | 0.1 | -0.2 | 91.5
